Experimental data: paper PMC3498903 (Journal of medicinal chemistry, 2012)
“Also recorded” adds a separate entry of the source. Structures can show the parent of a compound that is named as a salt. Where two headings read alike, the source gives them in different places.

Columns and labels:
HFF cells = assay: In vitro toxicity assay on HFF host cells; assay type: cell-based, human; settings: HFF used as host cells in the parasite assay
[1] = tested on: T. gondii TgGoatUS4 oocysts; assay: Mouse model of T. gondii oocyst infection, TgGoatUS4 oocysts; assay type: in vivo, Toxoplasma gondii; settings: 25 or 100 mg/kg, versus untreated infected mice
Outline: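 Mice, 5 per group, were challenged orally with TgGoatUS4 oocysts that had been sporulated in 2% sulfuric acid and neutralised with 3.3% NaOH. Test compound was given at 100 or 25 mg/kg as a 1 mL suspension by oral gavage in 1% DMSO/5% PEG 400/94% of 0.5% CMC. Controls were compound-only and untreated infected mice. Survival was observed daily, with tachyzoites sought in tissue smears.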

[2] = tested on: THdhxgTRP tachyzoites transfected with pLK47; assay: Insertional mutagenesis experiments: selection of resistant mutants; assay type: cell-based, Toxoplasma gondii; settings: prolonged incubation (six weeks); data not shown
mice = assay: In vivo toxicity in uninfected mice dosed orally; settings: for Day of Death: Challenge None, B7 mice; for toxic effects on oral dosing (survival, well-being criteria): gavage daily for nine days, 100mg/kg
T. gondii tachyzoites = assay: In vitro inhibition of T. gondii tachyzoites; assay type: cell-based, Toxoplasma gondii; settings: for MIC50 / MIC90: T. gondii tachyzoites in vitro; for activity against T. gondii tachyzoites in words: in vitro, only MIC50 ≤ 1 μM considered active
P. falciparum TM91-C235 = assay: Malaria SYBR Green I-based fluorescence; assay type: cell-based, Plasmodium falciparum; settings: for IC50: Plasmodium falciparum, 72 h; for efficacy against TM91-C235 compared with D6: comparison of IC50 values of the two strains
[3] = tested on: P. falciparum D6 (CDC/Sierra Leone); assay: Malaria SYBR Green I-based fluorescence; assay type: cell-based; settings: Plasmodium falciparum, D6, 72 h, read-out: D6 IC50
RH-YFP tachyzoites = assay: Determination of static or cidal effects on RH-YFP tachyzoites; assay type: cell-based, Toxoplasma gondii; settings: 1 μM; for static or cidal effect: Conditions A-D, growth assessed at days 11, 17, 25; for duration of treatment giving a cidal effect: compound removed after treatment
[4] = Hydrolytic stability on incubation in THF and buffer; settings: mixture of THF and buffer (pH 7.4 or pH 8.5); data not shown
T. gondii Me-49 oocysts = assay: Mouse model of T. gondii oocyst infection, ME49 oocysts; assay type: in vivo, Toxoplasma gondii; settings: 25 or 100 mg/kg, versus untreated infected mice
Outline: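 […] female mice (~25 g), 5 per group. Each mouse received test compound at 100 or 25 mg/kg (2.5 or […], 1.0 mL) by oral gavage in 1% DMSO/5% PEG 400/94% of 0.5% CMC, with or without 100 acid-sporulated, NaOH-neutralised ME49 oocysts orally. Controls were compound-only and oocyst-only groups. Mice were observed daily for survival. Infection was confirmed by tachyzoites in tissue smears.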

For “2-((2,4-bis(trifluoromethyl)phenyl)carbamoyl)-4-chlorophenyl(2-hydrazinyl-2-oxoethyl) (methyl)carbamate hydrochloride [Compound 14b]”, the Toxicity (HFF cells) was >1000 nM, the increased survival [1] was 1 days and the “growth of insertional mutant parasites in the presence of compound” value (from here on “growth of insertional mutant parasites”) [2] was “No parasite growth”. For the same compound, the “Day of Death” value (mice; 25 mg/kg oral gavage) was “None”, the “Day of Death” value (mice; 100 mg/kg oral gavage) was “None” and the “toxic effects on oral dosing (survival, well-being criteria)” value (mice) was “all mice were alive and appeared healthy”.

For “5-chloro-2-hydroxy-N-(3,4,5-trimethoxyphenyl)benzamide [Compound 3q]”, the MIC50 (T. gondii tachyzoites) was >1 µM, the MIC90 (T. gondii tachyzoites) was >1 µM and the “activity against T. gondii tachyzoites in words” value (from here on “activity”) (T. gondii tachyzoites) was “devoid of activity; also recorded: inactive”.

For “5-chloro-2-hydroxy-N-(5-methoxy-2-methylphenyl)benzamide [Compound 3x]”, the MIC50 (T. gondii tachyzoites) was >1 µM and the MIC90 (T. gondii tachyzoites) was >1 µM.

In the case of “5-chloro-N-(3-cyano-4-fluorophenyl)-2-hydroxybenzamide [Compound 3t]”, the MIC50 (T. gondii tachyzoites) is reported as >1 µM and the MIC90 (T. gondii tachyzoites) is reported as >1 µM.

`CCN(CC)CCCC(C)Nc1ccnc2cc(Cl)ccc12` (stereo not drawn) [Chloroquine, reference compound] gave an IC50 (P. falciparum TM91-C235; read-out: C235 IC50) of 89 nM and an IC50 [3] of 7 nM.

With `CC(C)(C)c1cccc(NC(=O)c2cc(Cl)ccc2O)c1` [Compound 3i, N-(3-tert-butylphenyl)-5-chloro-2-hydroxybenzamide] the IC50 (P. falciparum TM91-C235; read-out: C235 IC50, multi-drug resistant strain TM91-C235, 72 hours) was > 6500 nM, the “efficacy against TM91-C235 compared with D6” value (shortened to “efficacy … compared with D6”) (P. falciparum TM91-C235) was “two-fold higher IC50” and the “static or cidal effect” value (RH-YFP tachyzoites) was “parasitostatic; also recorded: static effect”. For the same compound, the “activity” value (T. gondii tachyzoites) was “much more active than 3l”, the Toxicity (HFF cells) was >1000 nM and the “growth of insertional mutant parasites” value [2] was “No parasite growth”.

In the case of `O=C(Nc1cc(C(F)(F)F)cc(C(F)(F)F)c1)c1cc(Cl)ccc1O` [Compound 3j], the “efficacy … compared with D6” value (P. falciparum TM91-C235) is reported as “equally effective”, the “static or cidal effect” value (RH-YFP tachyzoites) is reported as “parasitocidal; also recorded: cidal” and the “duration of treatment giving a cidal effect” value (“duration” below) (RH-YFP tachyzoites) is reported as “cidal effect after four days of treatment”. For the same compound, the “activity” value (T. gondii tachyzoites) was “promising activity”, the Toxicity (HFF cells) was >1000 nM and the “growth of insertional mutant parasites” value [2] was “No parasite growth”.

With `O=C(Nc1ccc([N+](=O)[O-])cc1Cl)c1ccccc1O` [Compound 3k, N-(2-chloro-4-nitrophenyl)-2-hydroxybenzamide] the “activity” value (T. gondii tachyzoites) was “eliminated activity altogether”.

In the case of `COc1ccc(NC(=O)c2cc(Cl)ccc2O)cc1OC` [Compound 3v, 5-chloro-N-(3,4-dimethoxyphenyl)-2-hydroxybenzamide], the “activity” value (T. gondii tachyzoites) is reported as “devoid of activity”.

With `O=C(Nc1cccc(OC(F)F)c1)c1cc(Cl)ccc1O` [Compound 3z, 5-chloro-N-(3-(difluoromethoxy)phenyl)-2-hydroxybenzamide] the MIC50 (T. gondii tachyzoites) was >1 µM and the MIC90 (T. gondii tachyzoites) was >1 µM.

For `Nc1ccc(NC(=O)c2cc(Cl)ccc2O)c(Cl)c1` [Compound 5, N-(4-amino-2-chlorophenyl)-5-chloro-2-hydroxybenzamide hydrochloride], the “activity” value (T. gondii tachyzoites) was “all activity was lost; also recorded: destroyed”.

In the case of `O=C(Oc1ccc(Cl)cc1C(=O)Nc1ccc([N+](=O)[O-])cc1Cl)c1ccccc1` [Compound 7a, 4-chloro-2-((2-chloro-4-nitrophenyl)carbamoyl)phenyl benzoate], the “efficacy … compared with D6” value (P. falciparum TM91-C235) is reported as “equally effective”, the “static or cidal effect” value (RH-YFP tachyzoites) is reported as “parasitocidal; also recorded: cidal” and the “duration” value (RH-YFP tachyzoites) is reported as “cidal effect after four days of treatment”. The “activity” value (T. gondii tachyzoites) was “apparent increase in potency over 4”, the Toxicity (HFF cells) was >1000 nM and the stability against hydrolysis [4] was “hydrolytically labile”. For the same compound, the “growth of insertional mutant parasites” value [2] was “No parasite growth”.

For `COC(=O)[C@@H]1CCCN1C(=O)Oc1ccc(Cl)cc1C(=O)Nc1ccc([N+](=O)[O-])cc1Cl` [Compound 7b, (S)-1-(4-chloro-2-((2-chloro-4-nitrophenyl)carbamoyl)phenyl) 2-methyl pyrrolidine-1,2-dicarboxylate], the stability against hydrolysis [4] was “much more stable against hydrolysis”.

With `O=C(Nc1ccc([N+](=O)[O-])cc1Cl)c1cc(Cl)ccc1OC(=O)N1CCOCC1` [Compound 7c, 4-chloro-2-((2-chloro-4-nitrophenyl)carbamoyl)phenyl morpholine-4-carboxylate] the “activity” value (T. gondii tachyzoites) was “devoid of activity” and the stability against hydrolysis [4] was “much more stable against hydrolysis”.

With `CN1CCN(C(=O)Oc2ccc(Cl)cc2C(=O)Nc2ccc([N+](=O)[O-])cc2Cl)CC1` [Compound 7d, 4-chloro-2-((2-chloro-4-nitrophenyl)carbamoyl)phenyl 4-methylpiperazine-1-carboxylate] the “activity” value (T. gondii tachyzoites) was “modest activity; also recorded: devoid of activity” and the stability against hydrolysis [4] was “much more stable against hydrolysis”.

With `CN(CC(=O)NN)C(=O)Oc1ccc(Cl)cc1C(=O)Nc1ccc([N+](=O)[O-])cc1Cl.Cl` [Compound 14a, 4-chloro-2-((2-chloro-4-nitrophenyl)carbamoyl)phenyl (2-hydrazinyl-2-oxoethyl)(methyl) carbamate hydrochloride] the increased survival (T. gondii Me-49 oocysts) was 1 days, the “efficacy … compared with D6” value (P. falciparum TM91-C235) was “equally effective” and the “static or cidal effect” value (RH-YFP tachyzoites) was “cidal”. The “duration” value (RH-YFP tachyzoites) was “cidal effect after ten days of treatment”, the Toxicity (HFF cells) was >1000 nM and the “Day of Death” value (mice; 25 mg/kg oral gavage) was “None”. The “Day of Death” value (mice; 100 mg/kg oral gavage) was “None” and the “toxic effects on oral dosing (survival, well-being criteria)” value (mice) was “all mice were alive and appeared healthy”.

With “N-(2,3-dihydrobenzo[b][1,4]dioxin-6-yl)-2-hydroxybenzamide [Compound 3ab]” the MIC50 (T. gondii tachyzoites) was >1 µM, the MIC90 (T. gondii tachyzoites) was >1 µM and the “activity” value (T. gondii tachyzoites) was “devoid of activity; also recorded: inactive”.

With “N-(2,4-dichlorophenyl)-5-chloro-2-hydroxybenzamide [Compound 3n]” the “activity” value (T. gondii tachyzoites) was “slight activity; also recorded: active”.

With “N-(2,4-difluorophenyl)-5-chloro-2-hydroxybenzamide [Compound 3o]” the MIC50 (T. gondii tachyzoites) was >1 µM, the MIC90 (T. gondii tachyzoites) was >1 µM and the “activity” value (T. gondii tachyzoites) was “inactive”.

For “N-(2-chloro-5-nitrophenyl)-5-methyl-2-hydroxybenzamide [Compound 3m]”, the “activity” value (T. gondii tachyzoites) was “decreased potency; also recorded: inactive; also recorded: about one-half as active as 4”.
